Measurements as given in ChEMBL document CHEMBL5223184, “Structure-Based Design of Glycosylated Oxytocin Analogues with Improved Selectivity and Antinociceptive Activity” (ACS Med Chem Lett, 2023).
Calls of active or inactive are those of the source. Bridge positions count the residues as written; N and C are the ends. Square brackets hold non-standard residues; d marks the D form. Peptide text beside a SMILES is read from it. * marks the point of attachment. X1 = OC[C@H]1O[C@@H](O[C@H]2[C@H](O)[C@@H](O)[C@H](*)O[C@@H]2CO)[C@H](O)[C@@H](O)[C@H]1O; βGlc = OC[C@H]1O[C@@H](*)[C@H](O)[C@@H](O)[C@@H]1O; Dap = NC[C@H](N)C(=O)O; Aib = CC(C)(N)C(=O)O

What was measured:
[1] = target: T1, Oxytocin receptor (Homo sapiens, UniProt P30559); experiment: Activation of human 3X-HA N-tagged OTR expressed in CHO-K1 cells incubated for 10 mins by cell Western assay; type: cell-based
T1 sequence (P30559 whole entry): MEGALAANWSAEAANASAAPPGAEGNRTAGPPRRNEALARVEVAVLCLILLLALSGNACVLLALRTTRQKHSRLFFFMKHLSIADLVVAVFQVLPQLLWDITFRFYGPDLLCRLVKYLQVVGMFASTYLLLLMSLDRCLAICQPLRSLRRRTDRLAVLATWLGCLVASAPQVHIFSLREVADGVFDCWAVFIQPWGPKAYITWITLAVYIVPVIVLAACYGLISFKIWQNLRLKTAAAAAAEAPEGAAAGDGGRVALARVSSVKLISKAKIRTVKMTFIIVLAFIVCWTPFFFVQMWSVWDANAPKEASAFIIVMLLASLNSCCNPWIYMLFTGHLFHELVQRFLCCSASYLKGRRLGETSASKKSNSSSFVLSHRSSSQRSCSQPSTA
In short: (§1)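 In-cell Western read-out of ERK MAPK activation in CHO cells expressing the human receptor (OTR, AVP1a or AVP1b). Potency reported as mean ± SEM of N = 3 independent experiments.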

[2] = target: Vasopressin V1a receptor (Homo sapiens, UniProt P37288); experiment: Activation of human 3X-HA N-tagged AVP1a expressed in CHO-K1 cells incubated for 10 mins by cell Western assay; type: cell-based; in short: as §1
Chain of Vasopressin V1a receptor (P37288 whole entry): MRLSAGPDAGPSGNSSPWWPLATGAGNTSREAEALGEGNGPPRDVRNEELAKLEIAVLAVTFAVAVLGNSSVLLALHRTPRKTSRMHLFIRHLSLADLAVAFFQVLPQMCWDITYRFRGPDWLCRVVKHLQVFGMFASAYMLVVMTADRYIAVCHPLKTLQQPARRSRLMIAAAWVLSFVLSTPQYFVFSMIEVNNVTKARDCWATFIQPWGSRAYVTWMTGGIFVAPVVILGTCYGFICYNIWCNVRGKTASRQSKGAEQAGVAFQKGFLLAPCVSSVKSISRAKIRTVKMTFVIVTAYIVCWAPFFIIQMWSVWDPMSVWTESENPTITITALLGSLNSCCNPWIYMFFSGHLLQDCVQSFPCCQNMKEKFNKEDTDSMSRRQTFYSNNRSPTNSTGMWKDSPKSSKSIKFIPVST

[3] = target: T2, Vasopressin V1b receptor (Homo sapiens, UniProt P47901); experiment: Activation of human 3X-HA N-tagged AVP1b expressed in CHO-K1 cells incubated for 10 mins by cell Western assay; type: cell-based; in short: as §1
T2 sequence (P47901 whole entry): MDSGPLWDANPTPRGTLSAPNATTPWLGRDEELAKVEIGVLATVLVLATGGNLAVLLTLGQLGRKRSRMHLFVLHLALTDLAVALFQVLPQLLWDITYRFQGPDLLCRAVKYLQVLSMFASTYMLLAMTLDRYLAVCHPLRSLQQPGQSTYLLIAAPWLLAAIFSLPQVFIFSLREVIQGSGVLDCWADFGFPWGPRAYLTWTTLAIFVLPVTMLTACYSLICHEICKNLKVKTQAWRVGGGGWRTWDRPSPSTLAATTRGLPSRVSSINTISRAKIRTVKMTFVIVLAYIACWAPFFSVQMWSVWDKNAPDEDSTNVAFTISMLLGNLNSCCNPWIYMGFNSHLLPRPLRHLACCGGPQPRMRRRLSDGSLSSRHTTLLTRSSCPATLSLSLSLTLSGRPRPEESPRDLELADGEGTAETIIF

[4] = system: Mus musculus; experiment: Antinociceptive activity against CD-1 mouse assessed as pain relief at 10 mg/kg, iv measured after 2 hrs by tail flick test; type: functional, organism-based
In short: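 Male CD-1 mice dosed at 10 mg/kg by intravenous injection into the tail vein. Vehicle, oxytocin and morphine groups run alongside. Tail flick in 52 °C water with a 10 s cutoff. Mean ± SEM, N = 5 mice/group.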

Row | SMILES | EC50 ([1]; cho-k1) [nM] | EC50 [2] | EC50 [3] | EC50 [1] [nM] | Activity [4]
1 | CC[C@H](C)[C@@H]1NC(=O)[C@H](Cc2ccc(O)cc2)NC(=O)[C@@H](N)CC(=O)NC[C@@H](C(=O)N2CCC[C@H]2C(=O)NC(C)(C)C(=O)N[C@H](CO[C@@H]2O[C@H](CO)[C@@H](O)[C@H](O)[C@H]2O)C(N)=O)NC(=O)[C@H](CC(N)=O)NC(=O)[C@H](CCC(N)=O)NC1=O | 0.28 | Not Active | Not Active | – | –
2 | CC[C@H](C)[C@@H]1NC(=O)[C@H](Cc2ccc(O)cc2)NC(=O)[C@@H](N)CCC(=O)NC[C@@H](C(=O)N2CCC[C@H]2C(=O)NC(C)(C)C(=O)NCC(=O)N[C@@H](CO[C@@H]2O[C@H](CO)[C@@H](O)[C@H](O)[C@H]2O)C(N)=O)NC(=O)[C@H](CC(N)=O)NC(=O)[C@H](CCC(N)=O)NC1=O | – | Not Active | Not Active | 0.06 | Active
3 | CC[C@H](C)[C@@H]1NC(=O)[C@H](Cc2ccc(O)cc2)NC(=O)[C@@H](N)CSSC[C@@H](C(=O)N2CCC[C@H]2C(=O)N[C@@H](CC(C)C)C(=O)NCC(N)=O)NC(=O)[C@H](CC(N)=O)NC(=O)[C@H](CCC(N)=O)NC1=O | – | – | – | – | inactive
4 | CN1CC[C@]23c4c5ccc(O)c4O[C@H]2[C@@H](O)C=C[C@H]3[C@H]1C5 | – | – | – | – | Active
5 | CC[C@H](C)[C@@H]1NC(=O)[C@H](Cc2ccc(O)cc2)NC(=O)[C@@H](N)CC(=O)NC[C@@H](C(=O)N2CCC[C@H]2C(=O)N[C@@H](CC(C)C)C(=O)NCC(N)=O)NC(=O)[C@H](CC(N)=O)NC(=O)[C@H](CCC(N)=O)NC1=O (H-DYIQN[Dap]PLG-NH2; lactam 1-6) | – | Not Active | Not Active | – | Active
6 | CC[C@H](C)[C@@H]1NC(=O)[C@H](Cc2ccc(O)cc2)NC(=O)[C@@H](N)CC(=O)NC[C@@H](C(=O)N2CCC[C@H]2C(=O)N[C@@H](CC(C)C)C(=O)NCC(=O)N[C@@H](CO[C@@H]2O[C@H](CO)[C@@H](O[C@@H]3O[C@H](CO)[C@H](O)[C@H](O)[C@H]3O)[C@H](O)[C@H]2O)C(N)=O)NC(=O)[C@H](CC(N)=O)NC(=O)[C@H](CCC(N)=O)NC1=O (H-DYIQN[Dap]PLGS(X1)-NH2; lactam 1-6) | – | Not Active | Not Active | 160 | –
7 | CC[C@H](C)[C@@H]1NC(=O)[C@H](Cc2ccc(O)cc2)NC(=O)[C@@H](N)CC(=O)NC[C@@H](C(=O)N2CCC[C@H]2C(=O)N[C@@H](CC(C)C)C(=O)N[C@@H](CO[C@@H]2O[C@H](CO)[C@@H](O[C@@H]3O[C@H](CO)[C@H](O)[C@H](O)[C@H]3O)[C@H](O)[C@H]2O)C(N)=O)NC(=O)[C@H](CC(N)=O)NC(=O)[C@H](CCC(N)=O)NC1=O (H-DYIQN[Dap]PLS(X1)-NH2; lactam 1-6) | – | Not Active | Not Active | 0.54 | –
8 | CC[C@H](C)[C@@H]1NC(=O)[C@H](Cc2ccc(O)cc2)NC(=O)[C@@H](N)CCC(=O)NC[C@@H](C(=O)N2CCC[C@H]2C(=O)N[C@@H](CC(C)C)C(=O)NCC(N)=O)NC(=O)[C@H](CC(N)=O)NC(=O)[C@H](CCC(N)=O)NC1=O (H-EYIQN[Dap]PLG-NH2; lactam 1-6) | – | Not Active | Not Active | – | –
9 | CC[C@H](C)[C@@H]1NC(=O)[C@H](Cc2ccc(O)cc2)NC(=O)[C@@H](N)CCC(=O)NC[C@@H](C(=O)N2CCC[C@H]2C(=O)N[C@@H](CC(C)C)C(=O)N[C@@H](CO[C@@H]2O[C@H](CO)[C@@H](O)[C@H](O)[C@H]2O)C(N)=O)NC(=O)[C@H](CC(N)=O)NC(=O)[C@H](CCC(N)=O)NC1=O (H-EYIQN[Dap]PLS(βGlc)-NH2; lactam 1-6) | – | Not Active | Not Active | 0.73 | –
10 | CC[C@H](C)[C@@H]1NC(=O)[C@H](Cc2ccc(O)cc2)NC(=O)[C@@H](N)CCC(=O)NC[C@@H](C(=O)N2CCC[C@H]2C(=O)NC(C)(C)C(=O)N[C@@H](CO[C@@H]2O[C@H](CO)[C@@H](O)[C@H](O)[C@H]2O)C(N)=O)NC(=O)[C@H](CC(N)=O)NC(=O)[C@H](CCC(N)=O)NC1=O (H-EYIQN[Dap]P[Aib]S(βGlc)-NH2; lactam 1-6) | – | Not Active | Not Active | 220 | –
